TAAR1 antag = antagonists of human TAAR1; Q96RJ0; CHO RD-HGA16 TAAR1, Fluo-8 calcium fluorescence, antagonist; inhibition, % at 3 µM; 1.5% of 360,000 active; AID 624466;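 active = inhibition above a per-plate cutoff, the mean inhibition of test compounds on that plate plus 3 SD, cut at about 49% in these data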
Target sequence (Q96RJ0 whole entry, looked up): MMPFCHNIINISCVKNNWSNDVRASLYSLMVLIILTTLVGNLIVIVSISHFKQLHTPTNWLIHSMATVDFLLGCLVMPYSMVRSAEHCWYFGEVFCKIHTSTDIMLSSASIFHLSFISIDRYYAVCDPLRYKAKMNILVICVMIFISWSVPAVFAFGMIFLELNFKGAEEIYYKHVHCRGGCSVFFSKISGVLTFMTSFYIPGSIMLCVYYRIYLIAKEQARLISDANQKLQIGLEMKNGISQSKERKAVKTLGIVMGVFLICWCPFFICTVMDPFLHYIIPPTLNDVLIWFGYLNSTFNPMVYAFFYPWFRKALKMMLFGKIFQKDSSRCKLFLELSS
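System: CHO RD-HGA16 cells bearing hTAAR1. Reagent: EC80 β-phenethylamine stimulus. Schedule: seeding 17-24 h prior, 75-min 37 °C, 30-min RT dye loading. Signal: Fluo-8 intracellular calcium dye fluorescence, real-time kinetic reads. Read-out: % inhibition from peak post-agonist over basal fluorescence ratio. Benchmarks: vehicle wells and EC80 agonist wells. Replicates: n of 1.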
CHO parental Ca = counter-screen for OX1R antagonists: effect in parental CHO cells; parental CHO-K1, ATP-induced calcium, Fluo-8 fluorescence; inhibition, % at 5.6 µM; 0.63% of 330,000 active;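 active = inhibition above that plate's mean sample inhibition plus 3 SD, cut at about 26% in these data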
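Material: parental CHO cells / Compound: single nominal dose of 5.6 µM per compound / Signal: Fluo-8 fluorescence / Replicates: singlicate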
OX1R antag-1 = antagonists of human orexin 1 receptor; O43613; CHO/OX1R cells, Fluo-8 calcium fluorescence, orexin A; inhibition, % at 5 µM; 0.43% of 330,000 active; AID 434989;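 active = inhibition above its plate's threshold, mean inhibition of all tested compounds on the plate plus 3 SD, cut at about 37% in these data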
Target sequence (O43613 whole entry, looked up): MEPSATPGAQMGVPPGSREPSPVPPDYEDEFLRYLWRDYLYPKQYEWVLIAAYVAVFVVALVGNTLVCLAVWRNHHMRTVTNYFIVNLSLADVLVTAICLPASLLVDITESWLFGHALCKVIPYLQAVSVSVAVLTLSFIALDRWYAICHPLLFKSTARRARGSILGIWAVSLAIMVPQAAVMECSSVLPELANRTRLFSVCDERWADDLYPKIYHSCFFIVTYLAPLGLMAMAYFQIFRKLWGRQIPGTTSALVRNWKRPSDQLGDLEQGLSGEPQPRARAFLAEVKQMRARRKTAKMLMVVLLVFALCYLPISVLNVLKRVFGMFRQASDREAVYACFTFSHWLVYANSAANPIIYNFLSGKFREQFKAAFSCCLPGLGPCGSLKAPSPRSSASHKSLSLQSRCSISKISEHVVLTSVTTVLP
OX1R antag-2 = OX1R (human) antagonism; OX1R-expressing cells, FRET antagonist read-out; inhibition, % at 6.6 µM; 1.8% of 330,000 active; AID 485270; in the data active = inhibition mostly above about 38%, no sharp cut-off; inactive = mostly below about 40%
TAAR1 ag = agonists of human TAAR1. CHO RD-HGA16 TAAR1, Fluo-8 calcium fluorescence; vehicle wells 0%, saturating PEA agonist 100%. activation, % at 3 µM. AID 624467. 0.99% of 360,000 active;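 active = activation above the mean activation of all test compounds in the run plus 3 SD, cut at about 38% in these data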
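Benchmarks: low control DMSO, high control PEA (EC100); System: CHO RD-HGA16 cells carrying human TAAR1 plus Gα16; Detection: Fluo-8 fluorescence, 5 s baseline then 140 s kinetic read; Schedule: 17-24 h plating, Fluo-8 75 min 37 °C, 30 min RT; Read-out basis: % activation from peak over basal fluorescence ratio, DMSO-to-PEA scaled.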
TAAR1 ag confirm = confirmation of human TAAR1 agonists; 82% of 2,400 active; activation, % at 3 µM; shares compounds with TAAR1 ag; CHO RD-HGA16 TAAR1, Fluo-8 calcium fluorescence; scaled: DMSO 0%, maximal phenethylamine 100%;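 active = activation above a cutoff set at the run's mean compound activation plus 3 SD, cut at about 39% in these data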
Ga16 ag counter = nonselective agonism, TAAR1 counter-screen | shares compounds with TAAR1 ag | CHO-Ga16 parental, Fluo-8 calcium fluorescence; normalized to maximal ATP response, DMSO zero | activation, % at 3 µM | 50% of 2,400 active | AID 651787;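 active = activation above the run cutoff, the mean activation over all tested wells plus 3 SD, cut at about 12% in these data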
TAAR1 desens = counter-screen for human TAAR1 agonists: agonists that desensitize TAAR1 | shares compounds with TAAR1 ag | inhibition, % at 3 µM | 46% of 2,400 active | CHO RD-HGA16 hTAAR1, Fluo-8 calcium, beta-PEA response inhibition;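 active = inhibition above the run cutoff, the mean inhibition of all test compounds plus 3 SD, cut at about 49% in these data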;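 note: beta-PEA stimulus applied at its EC80; loss of beta-PEA calcium signal after compound pretreatment read as receptor desensitization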
Ga16 nonsel ant = counter-screen for TAAR1 agonists: nonselective Ga16 antagonists; 39% of 2,400 active; CHO-Ga16 ATP-induced calcium, Fluo-8 fluorescence; inhibition, % at 3 µM; shares compounds with TAAR1 ag;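 active = inhibition above the plate's mean compound inhibition plus 3 SD, computed per plate, cut at about 22% in these data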
Large screens that a line does not name were inactive (follow-up assays come after a bar, where shown). Sampled rows, rich in hits. Any-hit rate of the full collection: about 4%.

COC(=O)C1=CC(=O)N2CCN=C2S1	none (no result: CHO parental Ca, OX1R antag-1, OX1R antag-2)
Cc1cc(C)nc(SCC(=O)c2cc3ccccc3oc2=O)n1	none
CCCCCCCCCCn1c2c(c(=N)c3c1CCC3)CCC2	OX1R antag-1 48, TAAR1 ag 47 | TAAR1 ag confirm 52 | Ga16 ag counter 23 | TAAR1 desens inactive | Ga16 nonsel ant 37
O=C1C(=O)N(c2ccccn2)C(c2cccc(F)c2)/C1=C(/O)c1ccccc1 (stereo not given)	none (no result: TAAR1 antag, TAAR1 ag)
CC1(c2ccc(Cl)cc2)NC(=O)N(CC(=O)N2CCc3ccccc32)C1=O (stereo not given)	TAAR1 antag 73, TAAR1 ag 97 | TAAR1 ag confirm 114 | Ga16 ag counter 74 | TAAR1 desens 77 | Ga16 nonsel ant 55
NCCc1c(-c2ccccc2)n(-c2ccccc2)c2ccccc12	TAAR1 antag 63, TAAR1 ag 61 (no result: CHO parental Ca, OX1R antag-1, OX1R antag-2) | TAAR1 ag confirm 85 | Ga16 ag counter 51 | TAAR1 desens 96 | Ga16 nonsel ant 34
CCOC(=O)Cn1nnc(-c2ccccc2)n1	none
COC(=O)[C@]12C[C@H](CC(=O)NCc3ccccc3)C(=O)N(CCC3=CCCCC3)C1=C[C@H](COCc1ccccc1)O[C@@H]2C	none (no result: CHO parental Ca, OX1R antag-1, OX1R antag-2)
CC(C)Nc1nc(NC(C)(C)C)nc(Oc2ccc(=O)n(-c3ccccc3)n2)n1	TAAR1 ag 70 | TAAR1 ag confirm 76 | Ga16 ag counter 54 | TAAR1 desens inactive | Ga16 nonsel ant inactive
NC(Cc1ccc(Cl)cc1)c1csc(NC(=O)NCCc2ccccc2)n1 (stereo not given)	TAAR1 antag 68, TAAR1 ag 75 (no result: CHO parental Ca, OX1R antag-1, OX1R antag-2) | TAAR1 ag confirm 60 | Ga16 ag counter 30 | TAAR1 desens 63 | Ga16 nonsel ant 51
Cc1cc(NS(=O)(=O)c2ccc(NC(=S)NC(=O)c3ccc(C(C)(C)C)cc3)cc2)no1	TAAR1 ag 45 | TAAR1 ag confirm inactive | Ga16 ag counter inactive | TAAR1 desens inactive | Ga16 nonsel ant inactive
CCO[C@H]1OC(C(=O)O)=C[C@@H](c2coc3ccccc3c2=O)[C@@H]1CCCO	none
C=CCC[C@H](Cc1ccc(F)cc1)C(=O)OC[C@H](Cc1c[nH]c2ccccc12)NC(=O)[C@H](CC=C)CC(=O)N[C@H](CO)Cc1ccccc1	none
O=C(C1CCCN(S(=O)(=O)c2cccc3nsnc23)C1)N1CCc2ccccc2C1 (stereo not given)	TAAR1 ag 47 | TAAR1 ag confirm 54 | Ga16 ag counter inactive | TAAR1 desens inactive | Ga16 nonsel ant 23
COc1ccc(CC(=O)N2CCN(c3ccccn3)CC2)cc1OC	none
CC1(C)CCCN(C(=O)c2coc(=O)c(Br)c2)C1	TAAR1 antag 76, TAAR1 ag 79 (no result: CHO parental Ca, OX1R antag-1, OX1R antag-2) | TAAR1 ag confirm 100 | Ga16 ag counter inactive | TAAR1 desens 95 | Ga16 nonsel ant inactive
N#C/C(=C/c1ccc(N2CCCCC2)o1)C(=O)Nc1ccc(Cl)cc1	TAAR1 antag 109, CHO parental Ca 77, OX1R antag-1 99, TAAR1 ag 312 | TAAR1 ag confirm 127 | Ga16 ag counter 166 | TAAR1 desens 96 | Ga16 nonsel ant 92
O=[N+]([O-])c1cccc(/C=N/Nc2nc(NCc3ccccc3)nc(N3CCOCC3)n2)c1O	TAAR1 ag 67 | TAAR1 ag confirm 115 | Ga16 ag counter 112 | TAAR1 desens 93 | Ga16 nonsel ant 85
O=C(Nc1cccnc1)Nc1cccc(F)c1	TAAR1 ag 52 | TAAR1 ag confirm 78 | Ga16 ag counter inactive | TAAR1 desens 54 | Ga16 nonsel ant inactive
COc1ccc(-c2nnn3c2C2c4cc(-c5cccc(F)c5)ccc4CCN2C(=O)C3)cc1 (stereo not given)	none (no result: CHO parental Ca, OX1R antag-1, OX1R antag-2)
CC1(C)CCC(=O)N2CC[C@H]3C[C@H](OC(=O)Nc4ccccc4)C[C@@H]1[C@H]32	TAAR1 ag 58 | TAAR1 ag confirm 52 | Ga16 ag counter inactive | TAAR1 desens inactive | Ga16 nonsel ant inactive
O=C(Nc1ccccc1)N1CCN(c2nc(-c3ccccc3)ns2)CC1	none
CN(CC(=O)NCc1ccccc1)CC(=O)Nc1ccc(Cl)c(C(F)(F)F)c1	TAAR1 ag 73 | TAAR1 ag confirm 82 | Ga16 ag counter 25 | TAAR1 desens 60 | Ga16 nonsel ant 34
O=C(CCCN1C(=O)c2ccccc2C1=O)N1CCc2ccccc2C1	TAAR1 ag 69 | TAAR1 ag confirm 83 | Ga16 ag counter inactive | TAAR1 desens inactive | Ga16 nonsel ant inactive
O=C(CCc1ccccc1)N[C@@H]1c2ccccc2CC[C@H]1OCc1ccccc1	none
O=C(OCc1cccc([N+](=O)[O-])c1)c1cc(=O)[nH]c2ccccc12	none (no result: TAAR1 antag, TAAR1 ag)
O=C1/C(=C\c2ccc(Br)o2)Cc2ccccc21	TAAR1 ag 50 | TAAR1 ag confirm inactive | Ga16 ag counter inactive | TAAR1 desens inactive | Ga16 nonsel ant inactive
CC1CCN(CCCOc2ccc(OCc3ccccc3)cc2)CC1	TAAR1 ag 59 | TAAR1 ag confirm 41 | Ga16 ag counter 24 | TAAR1 desens inactive | Ga16 nonsel ant 23
CN1OC[C@@H]2CN(C(=O)c3ccc(C#N)cc3)[C@H](c3cccc(Br)c3)C[C@@H]21	none (no result: CHO parental Ca, OX1R antag-1, OX1R antag-2)
C=CC[C@@H](CC(=O)N(CCO)Cc1ccccc1)C(=O)N[C@@H](COC(=O)[C@@H](CC=C)Cc1ccc(F)cc1)Cc1c[nH]c2ccccc12	none
CCCN1CCCCC(NC(=O)c2ccccc2C)C1=O (stereo not given)	none (no result: CHO parental Ca, OX1R antag-1, OX1R antag-2)
COc1cc(C=CC(=O)c2cc(OC)c(OC)c(OC)c2)cc(OC)c1OC	none (no result: CHO parental Ca, OX1R antag-1, OX1R antag-2)
C=CCC[C@H](Cc1ccc(F)cc1)C(=O)OC[C@H]1CCCN1C(=O)[C@@H](CC=C)CC(=O)NCCO	none
Cc1cc(S(=O)(=O)NCC(C)C)ccc1OCC(=O)NCc1ccco1	none
CC(NCC(O)COCCC12CC3CC(CC(C3)C1)C2)c1ccccc1 (stereo not given)	TAAR1 antag 87, TAAR1 ag 84 | TAAR1 ag confirm 70 | Ga16 ag counter 42 | TAAR1 desens 77 | Ga16 nonsel ant 64
COc1ccc2cc(CN(CCc3ccccc3)Cc3nnnn3Cc3ccco3)c(=O)[nH]c2c1	TAAR1 antag 49, TAAR1 ag 80 | TAAR1 ag confirm 46 | Ga16 ag counter inactive | TAAR1 desens 49 | Ga16 nonsel ant 27
CCCNC(=O)Cn1sc2nc(C)cc(C)c2c1=O	TAAR1 ag 52 | TAAR1 ag confirm inactive | Ga16 ag counter 21 | TAAR1 desens inactive | Ga16 nonsel ant inactive
Cc1cc(C)nc(Nc2nc(C(N)Cc3ccc(Cl)cc3)cs2)n1 (stereo not given)	TAAR1 antag 50, TAAR1 ag 63 (no result: CHO parental Ca, OX1R antag-1, OX1R antag-2) | TAAR1 ag confirm 45 | Ga16 ag counter 27 | TAAR1 desens inactive | Ga16 nonsel ant 33
CCN(CC)c1ccc(/C=C/C(=O)C2C(=O)C=C(C)OC2=O)cc1 (stereo not given)	TAAR1 antag 108, CHO parental Ca 75, OX1R antag-1 98, TAAR1 ag 406 | TAAR1 ag confirm 536 | Ga16 ag counter 664 | TAAR1 desens 109 | Ga16 nonsel ant 105
COC(=O)c1cc(NC(=O)C2COc3ccccc3O2)ccc1Cl (stereo not given)	none

Compound activity (PubChem BioAssay)
